{"source": "ChEMBL document CHEMBL4138113", "about": "“Novel propanamides as fatty acid amide hydrolase inhibitors” (Eur J Med Chem, 2017)", "molecular_target": "T1, Fatty-acid amide hydrolase 1 (Rattus norvegicus, UniProt P97612)", "T1 sequence (P97612 whole entry)": "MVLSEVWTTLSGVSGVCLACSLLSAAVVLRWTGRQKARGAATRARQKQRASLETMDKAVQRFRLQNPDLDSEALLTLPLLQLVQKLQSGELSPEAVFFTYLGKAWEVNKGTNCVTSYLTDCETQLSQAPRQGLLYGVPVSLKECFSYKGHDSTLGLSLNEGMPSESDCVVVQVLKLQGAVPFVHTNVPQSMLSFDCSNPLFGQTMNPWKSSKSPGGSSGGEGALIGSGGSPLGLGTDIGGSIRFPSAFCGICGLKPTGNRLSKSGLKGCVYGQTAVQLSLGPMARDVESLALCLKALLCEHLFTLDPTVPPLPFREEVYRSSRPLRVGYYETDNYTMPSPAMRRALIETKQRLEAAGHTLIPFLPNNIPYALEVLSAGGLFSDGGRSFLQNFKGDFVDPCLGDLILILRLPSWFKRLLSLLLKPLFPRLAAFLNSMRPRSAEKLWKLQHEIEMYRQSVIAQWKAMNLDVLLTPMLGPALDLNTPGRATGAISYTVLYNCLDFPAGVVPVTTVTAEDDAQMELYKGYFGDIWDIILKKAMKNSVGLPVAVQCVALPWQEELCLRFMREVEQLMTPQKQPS", "assay": "Inhibition of rat brain FAAH using [3H]AEA as substrate", "in_short": "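Brains (minus cerebella) of adult Wistar or Sprague-Dawley rats homogenized in HEPES/MgCl2 pH 7.0, washed by repeated centrifugation, preincubated 15 min at 37 °C, resuspended in Tris-HCl/EDTA/MgCl2 pH 7.4. 1 µg protein per assay mixed on ice with inhibitor, then 0.5 µM [3H]AEA with fatty acid-free BSA, 10 min at 37 °C. Charcoal/HCl stop, supernatant counted. At least five half-log concentrations, at least 3 experiments.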", "data": [{"smiles": "CCCCC/C=C\\C/C=C\\C/C=C\\C/C=C\\CCCC(=O)NCCc1c[nH]c2ccc(O)cc12", "values": [{"measurement": "IC50", "result": 1.2, "unit": "µM"}]}]}
